Measured values as given in ChEMBL document CHEMBL4304834, “3-Amino-chromanes and Tetrahydroquinolines as Selective 5-HT2B, 5-HT7, or σ1 Receptor Ligands” (ACS Med Chem Lett, 2019).

Tests used:
D(4) dopamine receptor = target: T1, D(4) dopamine receptor (Homo sapiens, UniProt P21917); assay: Displacement of [3H]-methylspiperone from human recombinant dopamine D4 receptor expressed in Stable HEK cells after 90 mins by microbeta scintillation counting method; assay type: cell-based
T1 sequence (P21917 whole entry): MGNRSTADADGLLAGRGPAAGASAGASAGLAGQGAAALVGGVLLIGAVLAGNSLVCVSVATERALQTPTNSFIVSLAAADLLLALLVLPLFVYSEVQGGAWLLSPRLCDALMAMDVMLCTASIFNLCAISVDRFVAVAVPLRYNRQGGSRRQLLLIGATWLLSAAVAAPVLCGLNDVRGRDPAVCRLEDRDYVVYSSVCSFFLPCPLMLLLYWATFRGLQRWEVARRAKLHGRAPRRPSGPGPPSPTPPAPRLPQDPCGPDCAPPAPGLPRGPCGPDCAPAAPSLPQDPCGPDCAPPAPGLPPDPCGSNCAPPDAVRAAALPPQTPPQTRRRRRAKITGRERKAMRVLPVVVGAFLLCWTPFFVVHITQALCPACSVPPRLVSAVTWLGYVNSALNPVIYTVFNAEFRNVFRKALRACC
Summary of the method: (§1)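 Radioligand binding was run by the NIMH Psychoactive Drug Screening Program. Compounds were first screened at 10 μM. Those giving ≥50% binding were taken to full competition curves. Ki is reported as pKi from a sigmoidal curve fit of triplicate measurements in a single experiment; the error is the curve-fit error.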

[1] = target: 5-hydroxytryptamine receptor 2B (Homo sapiens, UniProt P41595); assay: Displacement of [3H]-LSD from human recombinant 5-HT2B receptor stably expressed in HEK cells after 90 mins by microbeta scintillation counting method; assay type: cell-based; conditions: read-out: pKi (converted)
Summary of the method: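 Run by NIMH Psychoactive Drug Screening Program. Otherwise, competition binding curves are generated and pKi is taken from a sigmoidal curve fit. Data are either triplicate measurements within one experiment, with the error from the fit, or the mean of repeated experiments, each run in triplicate.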

[2] = target: T2, Muscarinic acetylcholine receptor M4 (Homo sapiens, UniProt P08173); assay: Displacement of [3H]-QNB/[3H]-NMS from human recombinant Muscarinic acetylcholine M4 receptor expressed in stable CHO cells after 90 mins by microbeta scintillation counting method; assay type: cell-based; summary of the method: as §1
T2 sequence (P08173 whole entry): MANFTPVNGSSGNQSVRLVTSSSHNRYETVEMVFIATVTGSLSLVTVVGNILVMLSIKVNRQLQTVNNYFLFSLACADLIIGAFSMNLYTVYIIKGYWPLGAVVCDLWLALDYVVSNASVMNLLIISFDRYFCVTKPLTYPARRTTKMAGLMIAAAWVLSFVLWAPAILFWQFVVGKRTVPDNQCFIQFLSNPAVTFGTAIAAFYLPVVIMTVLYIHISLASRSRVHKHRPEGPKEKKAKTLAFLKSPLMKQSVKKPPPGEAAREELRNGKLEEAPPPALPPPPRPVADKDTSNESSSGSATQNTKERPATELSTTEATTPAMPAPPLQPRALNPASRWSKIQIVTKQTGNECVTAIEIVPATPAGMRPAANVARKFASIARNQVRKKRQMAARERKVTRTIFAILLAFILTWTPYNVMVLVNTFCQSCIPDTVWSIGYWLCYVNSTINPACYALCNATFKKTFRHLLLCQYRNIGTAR

Histamine H4 receptor = Histamine H4 receptor (Homo sapiens, UniProt Q9H3N8); assay: Displacement of [3H]-Histamine from human recombinant histamine H4 receptor expressed in HEKT cells after 90 mins by microbeta scintillation counting method; assay type: cell-based
Summary of the method: (§2)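 Radioligand binding run by the NIMH Psychoactive Drug Screening Program. […] Otherwise Ki comes from sigmoidal curve fits of triplicate measurements in a single experiment, or is averaged over repeated experiments each run in triplicate.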

D(2) dopamine receptor = D(2) dopamine receptor (Homo sapiens, UniProt P14416); assay: Displacement of [3H]-N-methylspiperone from human recombinant dopamine D2 receptor expressed in stable fibroblast cells after 90 mins by microbeta scintillation counting method; assay type: cell-based; summary of the method: as §2
[3] = target: Beta-3 adrenergic receptor (Homo sapiens, UniProt P13945); assay: Displacement of [3H]-CGP12177 from human recombinant adrenergic Beta3 receptor expressed in Flp-In HEK cells at 10 uM after 90 mins by microbeta scintillation counting method relative to control; assay type: cell-based; summary of the method: as §2
[4] = Displacement of [3H]-Flunitrazepam from BZP receptor in rat brain after 90 mins by microbeta scintillation counting method; assay type: tissue-based
Summary of the method: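 Radioligand binding run by the NIMH Psychoactive Drug Screening Program. Otherwise Ki comes from sigmoidal curve fits of triplicate measurements in a single experiment, or is averaged over repeated experiments each run in triplicate.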

[5] = target: 5-hydroxytryptamine receptor 1E (Homo sapiens, UniProt P28566); assay: Displacement of [3H]-HT from human recombinant 5-HT1E receptor expressed in stable HEK cells at 10 uM after 90 mins by microbeta scintillation counting method relative to control; assay type: cell-based; summary of the method: as §2
[6] = target: T3, Muscarinic acetylcholine receptor M4 (Homo sapiens) (UniProt P08173); assay: Displacement of [3H]-QNB/[3H]-NMS from human recombinant Muscarinic acetylcholine M4 receptor expressed in stable CHO cells at 10 uM after 90 mins by microbeta scintillation counting method relative to control; assay type: cell-based
T3 sequence (whole entry): T2 sequence (P08173 whole entry)

[7] = target: 5-hydroxytryptamine receptor 1D (Homo sapiens, UniProt P28221); assay: Displacement of [3H]5-CT from human recombinant 5-HT1D receptor transiently expressed in HEKT cells at 10 uM after 90 mins by microbeta scintillation counting method relative to control; assay type: cell-based
[8] = target: 5-hydroxytryptamine receptor 1B (Homo sapiens, UniProt P28222); assay: Displacement of [3H]5-CT from human recombinant 5-HT1B receptor expressed in stable HEK cells at 10 uM after 90 mins by microbeta scintillation counting method relative to control; assay type: cell-based
[9] = target: T4, 5-hydroxytryptamine receptor 3A (Homo sapiens) (UniProt P46098); assay: Displacement of [3H]-GR65630 from human recombinant 5-HT3 receptor expressed in HEKT cells at 10 uM after 90 mins by microbeta scintillation counting method relative to control; assay type: cell-based; summary of the method: as §2
T4 sequence (whole entry): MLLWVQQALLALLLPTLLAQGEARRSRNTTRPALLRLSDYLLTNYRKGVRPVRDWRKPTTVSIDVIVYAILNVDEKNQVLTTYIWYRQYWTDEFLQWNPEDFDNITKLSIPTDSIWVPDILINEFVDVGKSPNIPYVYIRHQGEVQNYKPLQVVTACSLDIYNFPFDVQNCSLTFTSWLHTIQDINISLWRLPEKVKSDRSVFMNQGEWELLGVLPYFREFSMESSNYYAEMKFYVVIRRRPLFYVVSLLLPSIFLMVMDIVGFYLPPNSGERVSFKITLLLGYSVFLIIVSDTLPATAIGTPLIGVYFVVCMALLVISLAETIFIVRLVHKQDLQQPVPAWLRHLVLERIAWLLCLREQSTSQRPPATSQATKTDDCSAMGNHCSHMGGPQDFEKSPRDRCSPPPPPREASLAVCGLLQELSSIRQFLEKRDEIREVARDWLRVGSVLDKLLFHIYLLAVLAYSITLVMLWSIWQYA

[10] = target: 5-hydroxytryptamine receptor 6 (Homo sapiens, UniProt P50406); assay: Displacement of [3H]-LSD from human recombinant 5-HT6 receptor expressed in stable HEK cells at 10 uM after 90 mins by microbeta scintillation counting method relative to control; assay type: cell-based; summary of the method: as §2
Chain of 5-hydroxytryptamine receptor 6 (P50406 whole entry): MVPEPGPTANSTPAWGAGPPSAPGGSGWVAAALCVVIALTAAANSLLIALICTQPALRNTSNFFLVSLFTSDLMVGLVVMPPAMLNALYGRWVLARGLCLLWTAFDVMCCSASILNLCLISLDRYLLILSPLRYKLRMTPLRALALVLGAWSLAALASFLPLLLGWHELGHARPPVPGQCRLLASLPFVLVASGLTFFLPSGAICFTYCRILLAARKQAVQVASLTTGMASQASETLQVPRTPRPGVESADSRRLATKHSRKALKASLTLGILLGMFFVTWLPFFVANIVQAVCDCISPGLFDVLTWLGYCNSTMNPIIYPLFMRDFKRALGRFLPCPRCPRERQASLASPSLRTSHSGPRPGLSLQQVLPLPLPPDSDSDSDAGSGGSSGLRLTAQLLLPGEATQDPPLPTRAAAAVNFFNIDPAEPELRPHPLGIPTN

Chain of 5-hydroxytryptamine receptor 1D (P28221 whole entry): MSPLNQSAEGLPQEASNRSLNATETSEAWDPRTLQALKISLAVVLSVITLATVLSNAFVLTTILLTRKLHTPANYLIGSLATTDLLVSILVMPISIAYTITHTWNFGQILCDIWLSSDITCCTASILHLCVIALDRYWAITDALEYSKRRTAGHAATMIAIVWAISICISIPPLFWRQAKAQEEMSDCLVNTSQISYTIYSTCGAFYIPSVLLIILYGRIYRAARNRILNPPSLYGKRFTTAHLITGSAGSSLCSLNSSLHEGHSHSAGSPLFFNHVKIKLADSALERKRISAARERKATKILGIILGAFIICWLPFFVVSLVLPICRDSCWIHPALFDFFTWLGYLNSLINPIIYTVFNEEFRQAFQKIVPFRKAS
Chain of 5-hydroxytryptamine receptor 1E (P28566 whole entry): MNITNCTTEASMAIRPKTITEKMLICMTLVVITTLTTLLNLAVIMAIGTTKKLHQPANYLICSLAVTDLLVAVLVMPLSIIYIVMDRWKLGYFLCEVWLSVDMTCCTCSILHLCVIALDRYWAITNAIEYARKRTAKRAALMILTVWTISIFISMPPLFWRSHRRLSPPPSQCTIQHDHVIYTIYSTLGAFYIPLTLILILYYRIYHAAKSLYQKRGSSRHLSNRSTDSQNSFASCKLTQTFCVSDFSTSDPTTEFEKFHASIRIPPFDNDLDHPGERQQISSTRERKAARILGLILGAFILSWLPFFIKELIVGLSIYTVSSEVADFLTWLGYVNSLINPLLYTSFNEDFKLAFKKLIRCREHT
Chain of 5-hydroxytryptamine receptor 1B (P28222 whole entry): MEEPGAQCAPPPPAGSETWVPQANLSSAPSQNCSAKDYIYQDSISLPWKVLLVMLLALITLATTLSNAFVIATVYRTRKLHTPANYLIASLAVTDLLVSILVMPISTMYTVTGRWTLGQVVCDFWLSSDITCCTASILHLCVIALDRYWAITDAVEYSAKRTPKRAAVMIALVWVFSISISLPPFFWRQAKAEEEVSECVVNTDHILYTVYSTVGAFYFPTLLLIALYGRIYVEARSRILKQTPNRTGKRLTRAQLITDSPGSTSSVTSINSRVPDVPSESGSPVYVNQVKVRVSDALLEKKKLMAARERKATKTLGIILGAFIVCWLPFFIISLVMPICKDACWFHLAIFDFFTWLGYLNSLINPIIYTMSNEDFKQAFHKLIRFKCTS
Chain of Beta-3 adrenergic receptor (P13945 whole entry, looked up): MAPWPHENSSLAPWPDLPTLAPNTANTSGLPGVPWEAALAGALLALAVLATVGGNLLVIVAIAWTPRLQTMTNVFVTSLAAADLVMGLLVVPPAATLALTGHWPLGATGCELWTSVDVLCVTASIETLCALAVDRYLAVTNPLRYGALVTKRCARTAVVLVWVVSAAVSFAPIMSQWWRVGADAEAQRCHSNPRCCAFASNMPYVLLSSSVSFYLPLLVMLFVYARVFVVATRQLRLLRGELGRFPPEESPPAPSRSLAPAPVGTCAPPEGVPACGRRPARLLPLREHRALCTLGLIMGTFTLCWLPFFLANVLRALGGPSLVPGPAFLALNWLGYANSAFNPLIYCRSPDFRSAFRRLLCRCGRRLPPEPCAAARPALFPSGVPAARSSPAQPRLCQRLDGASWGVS
Chain of D(2) dopamine receptor (P14416 whole entry): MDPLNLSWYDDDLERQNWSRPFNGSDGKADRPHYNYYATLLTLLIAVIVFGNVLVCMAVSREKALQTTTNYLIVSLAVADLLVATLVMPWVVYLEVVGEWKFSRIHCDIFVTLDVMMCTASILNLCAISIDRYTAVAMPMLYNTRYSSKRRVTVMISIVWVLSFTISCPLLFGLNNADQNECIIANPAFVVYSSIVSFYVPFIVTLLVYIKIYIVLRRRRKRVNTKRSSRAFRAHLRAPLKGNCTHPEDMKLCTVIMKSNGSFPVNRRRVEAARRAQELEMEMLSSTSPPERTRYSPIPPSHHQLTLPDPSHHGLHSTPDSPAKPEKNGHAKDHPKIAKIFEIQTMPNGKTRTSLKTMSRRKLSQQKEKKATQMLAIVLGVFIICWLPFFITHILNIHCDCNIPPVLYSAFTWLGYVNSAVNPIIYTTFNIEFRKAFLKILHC
Chain of Histamine H4 receptor (Q9H3N8 whole entry): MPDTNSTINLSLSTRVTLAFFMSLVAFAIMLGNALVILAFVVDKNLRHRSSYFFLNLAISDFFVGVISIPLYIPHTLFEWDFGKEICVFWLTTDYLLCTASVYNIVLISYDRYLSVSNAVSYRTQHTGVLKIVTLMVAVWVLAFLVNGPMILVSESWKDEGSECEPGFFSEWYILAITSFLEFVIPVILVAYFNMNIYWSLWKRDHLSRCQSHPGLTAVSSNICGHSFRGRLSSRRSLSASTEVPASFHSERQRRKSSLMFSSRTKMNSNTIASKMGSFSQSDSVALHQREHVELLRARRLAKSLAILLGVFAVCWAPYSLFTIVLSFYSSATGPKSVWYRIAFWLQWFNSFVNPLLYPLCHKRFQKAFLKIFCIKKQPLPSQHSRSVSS
Chain of 5-hydroxytryptamine receptor 2B (P41595 whole entry): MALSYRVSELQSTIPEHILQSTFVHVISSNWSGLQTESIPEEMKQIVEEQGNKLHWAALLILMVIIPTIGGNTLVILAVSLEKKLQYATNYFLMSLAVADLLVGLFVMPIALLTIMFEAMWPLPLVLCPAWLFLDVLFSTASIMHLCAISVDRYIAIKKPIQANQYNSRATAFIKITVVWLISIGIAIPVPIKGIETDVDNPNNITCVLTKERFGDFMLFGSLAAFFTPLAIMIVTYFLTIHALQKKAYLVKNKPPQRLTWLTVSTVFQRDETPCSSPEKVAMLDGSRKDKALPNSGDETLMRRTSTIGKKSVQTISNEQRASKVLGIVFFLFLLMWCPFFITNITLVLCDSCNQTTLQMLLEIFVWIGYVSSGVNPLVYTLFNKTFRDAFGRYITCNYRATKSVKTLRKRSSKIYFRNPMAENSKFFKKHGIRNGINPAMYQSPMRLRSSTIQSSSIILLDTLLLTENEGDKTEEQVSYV

CC[C@H]1c2ccccc2N(c2ccccc2)C[C@@]1(C)N (racemic)
Ki (D(4) dopamine receptor): 2 µM | Ki [1]: 0.794 µM | Ki [2]: > 10 µM | Ki (Histamine H4 receptor): > 10 µM | Ki (D(2) dopamine receptor): > 10 µM

C[C@@]12CN(c3ccccc3)c3ccccc3[C@@H]1CCN2 (racemic)
Ki (D(4) dopamine receptor): > 10 µM | Ki [2]: > 10 µM | Ki (Histamine H4 receptor): > 10 µM | Ki (D(2) dopamine receptor): > 10 µM

CC[C@H]1c2cc(C)ccc2OC[C@@]1(C)N (racemic)
Ki (D(4) dopamine receptor): > 10 µM | inhibition [3]: < 50% | Ki [1]: 0.178 µM | pKi [4]: < 5 | inhibition [5]: < 50% | Ki [2]: > 10 µM | Ki (Histamine H4 receptor): > 10 µM | inhibition [6]: < 50% | inhibition [7]: < 50% | Ki (D(2) dopamine receptor): > 10 µM | inhibition [8]: < 50% | inhibition [9]: < 50% | inhibition [10]: < 50%

COc1cc(OC)c2c(c1)OC[C@@]1(C)NCC[C@@H]21 (racemic)
Ki (D(4) dopamine receptor): > 10 µM | inhibition [3]: < 50% | Ki [1]: 0.251 µM | pKi [4]: 5.2 | inhibition [5]: < 50% | Ki [2]: > 10 µM | Ki (Histamine H4 receptor): > 10 µM | inhibition [6]: < 50% | inhibition [7]: < 50% | Ki (D(2) dopamine receptor): > 10 µM | inhibition [8]: < 50% | inhibition [9]: < 50% | inhibition [10]: < 50%

CC[C@H]1c2cc(OC)ccc2CC[C@@]1(C)N (racemic)
Ki (D(4) dopamine receptor): > 10 µM | inhibition [3]: < 50% | Ki [1]: 0.145 µM | pKi [4]: 5.8 | inhibition [5]: < 50% | Ki [2]: > 10 µM | Ki (Histamine H4 receptor): > 10 µM | inhibition [6]: < 50% | inhibition [7]: < 50% | Ki (D(2) dopamine receptor): > 10 µM | inhibition [8]: < 50% | inhibition [9]: < 50% | inhibition [10]: < 50%
